Experimental findings from article PMC5586103 (Bioorganic & medicinal chemistry letters, 2015) are described below.

Data set [1] has as its system normal human fibroblasts (NHFB). As to the kind of experiment: SRB cytotoxicity assay in normal human fibroblasts. The format is cell-based. The settings on record: Fibroblast, read-out: EC50 NHFB. On the technique in general: The SRB assay estimates cell density from bound dye.
For a further data set, the system named is NSCLC cell line H460. As to the kind of experiment: SRB cytotoxicity assay in NSCLC cell line H460. The format is cell-based. Conditions: for cytoselective anti-cancer effects in H460 and H460TaxR cells (in words): single concentration 10 µM, SRB, H460 and H460TaxR versus NHFB. In a few lines: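 Sulforhodamine B (SRB) viability assay in H460 cells, run alongside drug-resistant H460TaxR and normal human fibroblasts (NHFB). The initial screen used a single test-compound concentration of 10 µM. DMSO served as the negative control, and viability in DMSO was set to 100%. Selected compounds were also tested across a range of doses in H460 and H460TaxR to give dose-dependent cytotoxicity.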

The nature of data set [2]: high throughput aqueous solubility assay. The class given is physicochemical. The settings on record: for aqueous solubility (in words): comparison within libraries.

What is called EC50 is the midpoint of the concentration-response curve. Regarding `CCN(CC)c1ccc(/C=C2/SC(N(c3ccccc3)c3ccccc3)=NC2=O)cc1` [Compound 27], the EC50 in data set [1] is more than 100 µM.
With `O=C1N=C(Nc2ccccc2)S/C1=C/c1ccc(N2CCOCC2)cc1` [Compound 3], in data set [1], the EC50 was more than 100 µM.
As to `CN(C)c1ccc(/C=C2/SC(=Nc3ccccc3)NC2=O)cc1` [Compound 1], the “cytoselective anti-cancer effects in H460 and H460TaxR cells (in words)” value (shortened to “cytoselective anti-cancer effects”) in the data set with NSCLC cell line H460 is on record as “good cytoselective anti-cancer effects”. In addition, in data set [1], the EC50 is more than 100 µM.
For `O=C1N=C(Nc2ccccc2)S/C1=C/c1ccc(N2CCNCC2)cc1` [Compound 5], the “anti-cancer activity (in words)” value with NSCLC cell line H460 (H460 and H460TaxR) was “reduced anticancer activity”. Also, in data set [2], the “aqueous solubility (in words)” value is “largest improvement in aqueous solubility”. Moreover, the EC50 in data set [1] is more than 100 µM.
Consider `CN(C1=NC(=O)/C(=C\c2ccc(N3CCNCC3)cc2)S1)c1ccccc1` [Compound 35], for which the “anti-cancer activity (in words)” value in the data set on NSCLC cell line H460 (H460 and H460TaxR) is listed as “weak anti-cancer effects”.
Take `CN(C1=NC(=O)/C(=C\c2ccc(N3CCOCC3)cc2)S1)c1ccccc1` [Compound 33]: the “anti-cancer activity (in words)” value in the data set on NSCLC cell line H460 (H460 and H460TaxR) is given as “weak anti-cancer effects”. The “aqueous solubility (in words)” value in data set [2] is “significantly better”. Moreover, the EC50 in data set [1] was more than 100 µM.
Take `CCN(CC)c1ccc(/C=C2/SC(N(C)c3ccccc3)=NC2=O)cc1` [Compound 32]: in the data set with NSCLC cell line H460, the “cytoselective anti-cancer effects” value is listed as “potent cytoselective anti-cancer activity”. The “aqueous solubility (in words)” value in data set [2] is “did not improve solubility”. Moreover, the EC50 in data set [1] was more than 100 µM.
In the case of `CCN(CC)c1ccc(/C=C2/SC(Nc3ccccc3Cl)=NC2=O)cc1` [Compound 12], in the data set with NSCLC cell line H460, the “cytoselective anti-cancer effects” value was “good cytoselective anti-cancer effects”.
For the compound `CN1CCN(c2ccc(/C=C3/SC(Nc4ccccc4)=NC3=O)cc2)CC1` [Compound 4], the “cytoselective anti-cancer effects” value in the data set with NSCLC cell line H460 is “good cytoselective anti-cancer effects”.
Regarding `CN(C)c1ccc(/C=C2/SC(=Nc3ccccc3Cl)NC2=O)cc1` [Compound 11], the “cytoselective anti-cancer effects” value in the data set with NSCLC cell line H460 is given as “good cytoselective anti-cancer effects”.
Consider `Cc1ccccc1NC1=NC(=O)/C(=C\c2ccc(N3CCNCC3)cc2)S1` [Compound 25], for which the “anti-cancer activity (in words)” value in the data set on NSCLC cell line H460 (H460 and H460TaxR) is reported as “reduced anticancer activity”. Besides, the “aqueous solubility (in words)” value in data set [2] was “largest improvement in aqueous solubility”.
For `CCN(CC)c1ccc(/C=C2/SC(Nc3ccccc3)=NC2=O)cc1` [Compound 2], the “cytoselective anti-cancer effects” value in the data set with NSCLC cell line H460 is listed as “good cytoselective anti-cancer effects”. Moreover, the EC50 in data set [1] is more than 100 µM.
For the compound `Cc1ccccc1/N=C1\NC(=O)/C(=C\c2ccc(N(C)C)cc2)S1` [Compound 21], in the data set on NSCLC cell line H460, the “cytoselective anti-cancer effects” value is “good cytoselective anti-cancer effects”.
Take `O=C1N=C(Nc2ccc(O)cc2)S/C1=C/c1ccc(N2CCNCC2)cc1` [Compound 10]: the “anti-cancer activity (in words)” value in the data set with NSCLC cell line H460 (H460 and H460TaxR) is listed as “reduced anticancer activity”. For the same compound, the “aqueous solubility (in words)” value in data set [2] is given as “largest improvement in aqueous solubility”.
Turning to `CCN(CC)c1ccc(/C=C2/SC(Nc3ccccc3C)=NC2=O)cc1` [Compound 22], the “cytoselective anti-cancer effects” value in the data set on NSCLC cell line H460 is “good cytoselective anti-cancer effects”.
For the compound `CN1CCN(c2ccc(/C=C3/SC(N(C)c4ccccc4)=NC3=O)cc2)CC1` [Compound 34], in the data set on NSCLC cell line H460 (H460 and H460TaxR), the “anti-cancer activity (in words)” value is recorded as “weak anti-cancer effects”.
Regarding `CN(C)c1ccc(/C=C2/SC(N(c3ccccc3)c3ccccc3)=NC2=O)cc1` [Compound 26], the EC50 in data set [1] was more than 100 µM.
As to `CN(C)c1ccc(/C=C2/SC(N(C)c3ccccc3)=NC2=O)cc1` [Compound 31], the “improvement in anti-cancer activity (EC50)” value in the data set with NSCLC cell line H460 (H460 and H460TaxR, compared to compound 1) came out at 10 fold. Further, in the data set on NSCLC cell line H460, the “cytoselective anti-cancer effects” value is on record as “potent cytoselective anti-cancer activity”. The “improvement in aqueous solubility” value in data set [2] (compared to compound 1) came to 5 fold.
